Screens as filed in PubChem.
Sampled rows, rich in hits. Any-hit rate of the full collection: about 3%.
Cardio protect = protects H9c2 cardiomyocytes from peroxide injury; protection from H2O2 cell death, % at 20 µM; H2O2 injury protection, ATPLite, 2 h; AID 588492; 0.63% of 360,000 active;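 active means compounds giving at least 50% protection of heart cells from peroxide-induced death in the single-dose screen, raw or plate-pattern-corrected value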;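 further: 0% = DMSO wells with peroxide and 100% = DMSO wells without peroxide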
SENP1 FRET inh = inhibitors of human SENP1 SUMO protease catalytic domain; recombinant SENP1 catalytic domain, CyPet-SUMO1-YPet FRET cleavage; Q9P0U3; inhibition, % at 10 µM; 0.21% of 360,000 active;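 active means inhibition at least 30% at 10 µM, raw YFP signal under a set limit, fluorescence ratio 0.5 to 1.5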;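 further: 0% = enzyme with DMSO and 100% = no enzyme wells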
Target sequence (Q9P0U3 419-644 limits assumed): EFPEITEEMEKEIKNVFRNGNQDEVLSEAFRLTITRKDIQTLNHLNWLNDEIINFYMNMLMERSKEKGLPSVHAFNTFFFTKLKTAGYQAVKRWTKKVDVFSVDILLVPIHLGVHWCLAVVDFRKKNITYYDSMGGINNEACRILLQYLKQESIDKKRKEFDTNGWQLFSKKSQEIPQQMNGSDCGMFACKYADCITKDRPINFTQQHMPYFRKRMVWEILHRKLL
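Test system: hSENP1 catalytic domain, recombinant; Amount: 20 pM final SENP1 enzyme; Medium: Tris pH 8 buffer plus EDTA, NaCl, BME, BSA, NP40, catalase; Schedule: 50 min enzyme reaction, room temperature, light-protected; Technique: FRET fluorescence in CFP and YFP emission channels; Controls: no-enzyme wells low, DMSO-plus-enzyme wells high control.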
Exocytosis inh = lytic granule exocytosis inhibition; TALL-104 LAMP-1 surface exposure, flow cytometry; cells stimulated with thapsigargin and PMA; inhibition, % at 10 µM; 0.66% of 360,000 active;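 active means inhibition above about 55%, limit read from the data; inconclusive means no clear call, values can overlap the other calls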
HNF4A DNA FP = change in binding of human HNF4 alpha to DNA; P41235; HNF4a-FITC DNA binding, fluorescence polarization, 1 h; activity change, % at 10 µM; 0.3% of 360,000 active; AID 1224865; in the data active means activity change above about 30%, passing the limit was not always enough
DSG3 Ab inh = human desmoglein-3 autoantibody binding inhibition | 0.48% of 310,000 active | DSG3-coupled beads, scFv-anti-DSG3-GFP binding, flow cytometry; hits give low values | binding (percent of control), % at 10 µM;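 active means binding more than 3 SD below its plate's average and above zero; inconclusive means below that plate limit but binding exactly zero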;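 further: hits lower antibody fragment binding to DSG3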
Myeloid diff 2 = promotes myeloid progenitor differentiation. calls only at 10 µM. 1% of 360,000 active. ER-HoxA9 myeloid progenitors, lysozyme-GFP differentiation, flow cytometry;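 active means normalized GFP-positive differentiation at or above the plate's own cutoff, the solvent-only control mean plus 3 SD; inconclusive means no clear call, values can overlap the other calls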;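 further: cells exposed to compound for four days before flow analysis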
Exocytosis CP01 = blocks lytic granule exocytosis. TALL-104 cells, LAMP-1 externalization, flow cytometry; stimulated with PMA plus thapsigargin. AID 651954. inhibition, % at 10 µM. shares compounds with Exocytosis inh. 11% of 1,500 active; in the data active means inhibition above about 60%;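 further: 0% = stimulated vehicle wells and 100% = unstimulated wells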
* = called active by the depositor; i = inactive; ? = inconclusive; . = not tested or not shown.

SMILES	Cardio protect	SENP1 FRET inh	Exocytosis inh	HNF4A DNA FP	DSG3 Ab inh	Myeloid diff 2	Exocytosis CP01
Cc1cc(NC2CCCC2)n2ncc(-c3ccccc3)c2n1	-17	1	15	0	106	i	.
Cc1cc(/C=C(\C#N)C(=O)O)c(C)n1CCC(C)C	-3	-5	11	0	89	i	.
c1ccc(OCCN2CCN(C(c3ccccc3)c3ccccc3)CC2)cc1	-18	0	84*	-2	120	i	-5
CCOC(=O)c1cc(C(C)=O)n2ccccc12	-2	-10	2	0	82	i	.
O=C1Nc2ccccc2C12Nc1ccccc1-c1nc3ccccc3n12 (centres undefined)	-6	3	56*	-3	.	i	-3
Cc1cc(C)n(-c2ccc(C(=O)Nc3ccc(C)c(S(=O)(=O)N4CCOCC4)c3)cc2)n1	-1	-1	17	2	99	i	.
Cc1ccc(-c2cc(C(=O)Nc3ccccn3)c3ccccc3n2)o1	9	9	88*	-19	97	i	-9
CN(C)CCC(=O)N1c2ccccc2Sc2ccc(C(F)(F)F)cc21	1	3	67*	3	107	i	-13
Clc1ccc(/C=C/c2nc3ccccc3[nH]2)cc1	-24	-32	2	3	101	i	.
Cc1cc(-c2nnc(CCC(=O)NC(Cc3ccccc3)c3ccccc3)o2)no1 (centres undefined)	-4	-9	-1	-2	96	i	.
Cc1ccc(N(C)S(=O)(=O)c2cc(-c3cnc(C4CC4)o3)ccc2C)cc1	-8	1	97*	2	100	?	44
Cc1ccc(-c2nn3c(C)nnc3s2)cc1NC(=O)c1ccc(Br)o1	19	-10	-3	2	108	i	.
COc1ccc(CN(C)C(=O)c2ccc(Oc3ccccc3)cc2)cc1F	-4	0	67*	1	114	i	-4
COc1cc(S(=O)(=O)N(Cc2cccnc2)Cc2cccc(OC)c2OC)ccc1-n1cnnn1	6	-3	4	2	96	i	.
COC(=O)c1c(NC(=O)c2ccccc2OC)sc(C(=O)N2CCOCC2)c1C	18	0	68*	1	.	i	-3
CCOC(=O)C1(Cc2cccc(Cl)c2)CCCN(C(=O)c2c(CC)noc2C)C1 (centres undefined)	6	1	59*	0	106	i	-5
CC(C)n1ncc2c(C(=O)Nc3ccccc3SCC(N)=O)cc(C3CC3)nc21	7	5	0	4	96	i	.
CCOc1ccc(C(C(=O)NC2CCCCC2)N(C(=O)c2csnn2)C2CC2)cc1 (centres undefined)	0	1	5	4	112	?	.
Clc1ccc(CSc2nncn2-c2ccc3c(c2)OCCO3)cc1	-4	1	72*	2	101	i	-12
Cc1ccc(NS(=O)(=O)c2cc3c4c(cccc4c2)C(=O)NC3=O)cc1	21	-6	2	-1	95	i	.
CC(C)OC(=O)c1sc2nc(-c3ccccc3)ccc2c1N	-13	-23	19	5	90	i	.
Cc1cccc(C)c1NC(=O)CN1C(=O)C2CC=CCC2C1=O (centres undefined)	2	1	-1	-3	.	i	.
COc1ccc(-n2ccnc2CN2CCCC(CO)(Cc3cccc(OC)c3)C2)cc1 (centres undefined)	-17	0	60*	0	112	i	-13
CCN(CC)CCSc1nnc2c3cc(C)ccc3n(Cc3ccccc3)c2n1	-11	1	64*	1	113	i	-10
Cc1cc(Br)ccc1OCc1nnc(-c2ccccc2)o1	2	2	73*	1	106	i	-5
SMILES	Cardio protect	SENP1 FRET inh	Exocytosis inh	HNF4A DNA FP	DSG3 Ab inh	Myeloid diff 2	Exocytosis CP01
CNC(=O)c1cccc(NC(=O)c2ccccc2OCc2ccccc2)c1	11	-2	63*	0	114	i	-5
O=c1c2ccccc2sn1-c1ccccc1F	-32	0	69*	2	.	i	102*
Cc1cc(Nc2cccc(Cl)c2)c2ccccc2n1	-10	-4	78*	3	105	i	-8
CC(C)(C)c1cc(C(=O)Nc2ccc(F)cc2)n(Cc2ccc(F)cc2)n1	-20	0	67*	1	98	i	3
COc1ccc(CN(C)CC(O)COc2ccc(-c3ccccc3)cc2)cc1OC (centres undefined)	-2	1	63*	0	99	.	-9
COc1ccc(OC)c(Nc2cc(C)c3ccccc3n2)c1	-6	-3	-13	3	108	i	.
CCN(CC)CCN(C(=O)c1cc2ccccc2cc1OC)c1nc2ccc(OC)cc2s1	4	0	65*	4	108	i	-4
Nc1ncnc2nc[nH]c12	15	12	-3	1	109	i	.
CCOc1ccc(N(CC(=O)Nc2ccccc2OC)S(=O)(=O)c2ccccc2)cc1	-2	0	65*	0	123	.	-14
CCCCn1c(N2CCC(Cc3ccccc3)CC2)nc2c1c(=O)[nH]c(=O)n2C	-6	3	88*	-4	104	i	4
COc1ccc(Oc2nc(-c3cccnc3)nc3ccccc23)cc1	3	-4	88*	-4	112	i	-2
COc1cccc(-n2nnc3c(=O)n(C/C=C/c4ccccc4)cnc32)c1	-6	2	-12	0	113	i	.
Cc1ccc(-n2cc(CNCCCn3ccnc3C)c(-c3ccc(F)cc3)n2)cc1	-18	2	57*	1	124	?	2
COc1ccccc1C(=O)Nc1ccc(Oc2ncnc3sc(-c4ccccc4)cc23)cc1	-3	-11	-4	1	97	i	.
CCOC(=O)C1(CCOc2ccccc2)CCN(Cc2cccc(OC)c2OC)CC1	-14	0	75*	-1	113	i	-10
Cc1cc(C)nc(Nc2nc(-c3ccccc3)cs2)n1	-14	-2	76*	2	99	i	-6
CNn1cnc2ccsc2c1=O	18	2	3	3	107	i	.
